The results in this text go back to ChEMBL document CHEMBL1153366, “Synthesis, discovery and preliminary SAR study of benzofuran derivatives as angiogenesis inhibitors” (Bioorg Med Chem Lett, 2009).

Type in all cases: functional, cell-based
One experiment concerns Bel-7402. In words: Antiproliferative activity against human Bel7402 cells after 96 hrs by MTT method. An outline of the steps: (§1)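 Cancer cells seeded at 1500 cells/well in 96-well plates and allowed 20 h to attach. They were then exposed to compound in 0.1% DMSO over a range of concentrations, with an equal volume of carrier as control, in triplicate. After 96 h, MTT was used to give relative viability. IC50 came from the viability versus concentration relationship.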
Background: Tetrazolium dyes change colour on reduction, which living cells bring about.

Another experiment relates to A549. Description: Antiproliferative activity against human A549 cells after 96 hrs by MTT method. In outline: as §1
Another experiment deals with HUVEC. In words: Antiproliferative activity against HUVEC after 96 hrs by MTT method. Conditions: Homo sapiens; call rule not given here. An outline of the steps:
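HUVECs seeded at 1000 cells/well in 96-well plates and left to attach 20 h. Compound added in 0.1% DMSO at several concentrations, with a carrier-only control. Each concentration run in triplicate. After 96 h exposure, viability was read by MTT and expressed relative to control. IC50 was derived from viability versus concentration.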

The test system of a further experiment is MCF7. In words: Antiproliferative activity against human MCF7 cells after 96 hrs by MTT method. An outline of the steps: as §1

Structures are written as SMILES. pIC50: −log10 of the molar value. Bounds are passed on as bounds.

What is called pIC50 is −log10 of the IC50, conventionally taken in molar units. Read a low pIC50 as a high IC50. In the case of `CCOC(=O)/C=C/c1oc2ccc(O)cc2c1C(=O)OCC`, the IC50 entry in the experiment with Bel-7402, in the experiment on A549 and in the experiment with MCF7 was “Not Active” throughout. The same compound showed a pIC50 with HUVEC of 5.37.
Consider `CCOC(=O)/C=C/c1oc2ccc(O)cc2c1C`, for which the IC50 result with Bel-7402, in the experiment on A549 and in the experiment with MCF7 was “Not Active” throughout. In addition, the pIC50 with HUVEC was less than 4.30.
For the compound `CCOC(=O)/C=C/c1c(C)oc2ccc(O)cc12`, the IC50 entry with Bel-7402, with A549 and in the experiment on MCF7 was “Not Active” in each case. For the same compound, in the experiment on HUVEC, the pIC50 is 4.56.
On to `CCOC(=O)/C=C/c1c(C(=O)OCC)oc2ccc(O)cc12`, for which the IC50 result in the experiment with Bel-7402, in the experiment on A549 and in the experiment with MCF7 was “Not Active” throughout. Also, the negative-log IC50 (pIC50) in the experiment on HUVEC was 4.49.
